According to ChEMBL document CHEMBL5329156, “Discovery and development of novel substituted monohydrazides as potent antifungal agents” (RSC Med Chem, 2023):
Converted amounts (≈) assume the structure as drawn. The source made the active and inactive calls. The calls are words filed in the database; no cut-off is given here.

Legend:
[Candida] auris [1] = Antifungal activity against Candida auris AR Bank # 0384 assessed as fungal growth inhibition by double dilution method; type: functional; conditions: Candidozyma auris
Procedure, shortened: (§1)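 Broth microdilution after CLSI M27-A3/M38-A2 with minor changes. Single colony grown overnight in YPD at 35 °C, 200 rpm. Compound final range 0.06-31.3 µg/mL; incubated 48 h at 35 °C.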

[Candida] auris [2] = Antifungal activity against Candida auris AR Bank # 387 assessed as fungal growth inhibition by double dilution method; type: functional; conditions: Candidozyma auris; procedure, shortened: as §1
[Candida] auris [3] = Antifungal activity against Candida auris AR Bank # 383 assessed as fungal growth inhibition by double dilution method; type: functional; conditions: Candidozyma auris; procedure, shortened: as §1
Candida albicans [4] = assay: Antibiofilm activity against Candida albicans ATCC 10231 assessed as reduction in biofilm production at 1.96 to 3.9 microg/ml by biofilm formation assay; type: functional, organism-based; conditions: dose 1.96-3.9 µg/ml
[Candida] haemuloni [5] = Antifungal activity against Candida haemulonii AR Bank # 395 assessed as fungal growth inhibition by double dilution method; type: functional; conditions: Candidozyma haemuli; procedure, shortened: as §1
Candida albicans [6] = assay: Antifungal activity against Candida albicans ATCC 64124 assessed as fungal growth inhibition by double dilution method; type: functional
Procedure, shortened: (§2)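 Broth microdilution after CLSI M27-A3/M38-A2 with minor modifications. A single colony was grown overnight in YPD at 35 °C with shaking at 200 rpm. Cells were mixed 1:1 with compound (final 0.06-31.3 µg/mL, from DMSO stocks) and incubated 48 h at 35 °C.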

Candida albicans [7] = assay: Antifungal activity against itraconazole/fluconazole resistant Candida albicans ATCC MYA-1003 assessed as fungal growth inhibition by double dilution method; type: functional; procedure, shortened: as §2
Candida duobushaemulonii [8] = assay: Antifungal activity against Candida duobushaemulonii AR Bank # 391 assessed as fungal growth inhibition by double dilution method; type: functional; conditions: Candidozyma duobushaemuli; procedure, shortened: as §1
[Candida] haemuloni [9] = Antifungal activity against Candida haemulonii AR Bank # 393 assessed as fungal growth inhibition by double dilution method; type: functional; conditions: Candidozyma haemuli; procedure, shortened: as §1
Nakaseomyces glabratus [10] = assay: Antifungal activity against Candida glabrata ATCC 22019 assessed as fungal growth inhibition by double dilution method; type: functional; procedure, shortened: as §1
[Candida] auris [11] = Antifungal activity against Candida auris AR Bank # 390 assessed as fungal growth inhibition by double dilution method; type: functional; conditions: Candidozyma auris; procedure, shortened: as §1
Kodamaea ohmeri = assay: Antifungal activity against Kodamaea ohmeri AR Bank # 396 assessed as fungal growth inhibition by double dilution method; type: functional; procedure, shortened: as §1
[Candida] auris [12] = Antifungal activity against Candida auris AR Bank # 386 assessed as fungal growth inhibition by double dilution method; type: functional; conditions: Candidozyma auris; procedure, shortened: as §1
Aspergillus terreus = assay: Antifungal activity against Aspergillus terreus ATCC MYA-3633 assessed as fungal growth inhibition by double dilution method; type: functional
[Candida] auris [13] = Antifungal activity against Candida auris AR Bank # 0390 assessed as fungal growth inhibition by double dilution method; type: functional; conditions: Candidozyma auris; procedure, shortened: as §1
Cryptococcus neoformans = assay: Antifungal activity against Cryptococcus neoformans ATCC MYA-895 assessed as fungal growth inhibition by double dilution method; type: functional; procedure, shortened: as §1
[Candida] auris [14] = Antifungal activity against Candida auris AR Bank # 385 assessed as fungal growth inhibition by double dilution method; type: functional; conditions: Candidozyma auris; procedure, shortened: as §1
Clavispora lusitaniae = assay: Antifungal activity against Clavispora lusitaniae AR Bank # 398 assessed as fungal growth inhibition by double dilution method; type: functional; procedure, shortened: as §1
Candida albicans [15] = assay: Antifungal activity against Candida albicans ATCC 10231 assessed as fungal growth inhibition by double dilution method; type: functional; procedure, shortened: as §1
Saccharomyces cerevisiae [16] = assay: Antifungal activity against Saccharomyces cerevisiae AR Bank # 400 assessed as fungal growth inhibition by double dilution method; type: functional; procedure, shortened: as §1
Candida albicans [17] = assay: Antifungal activity against itraconazole/fluconazole resistant Candida albicans ATCC MYA-1237 assessed as fungal growth inhibition by double dilution method; type: functional; procedure, shortened: as §2
Candida albicans [18] = assay: Antifungal activity against itraconazole/fluconazole resistant Candida albicans ATCC 90819 assessed as fungal growth inhibition by double dilution method; type: functional; procedure, shortened: as §2
Candida albicans [19] = assay: Antifungal activity against itraconazole/fluconazole susceptible Candida albicans ATCC MYA-2876 assessed as fungal growth inhibition by double dilution method; type: functional; procedure, shortened: as §2
Candida duobushaemulonii [20] = assay: Antifungal activity against Candida duobushaemulonii AR Bank # 392 assessed as fungal growth inhibition by double dilution method; type: functional; conditions: Candidozyma duobushaemuli; procedure, shortened: as §1
[Candida] auris [21] = Antifungal activity against Candida auris AR Bank # 384 assessed as fungal growth inhibition by double dilution method; type: functional; conditions: Candidozyma auris; procedure, shortened: as §1
Nakaseomyces glabratus [22] = assay: Antifungal activity against Candida glabrata ATCC 2001 assessed as fungal growth inhibition by double dilution method; type: functional; procedure, shortened: as §1
Aspergillus nidulans = assay: Antifungal activity against Aspergillus nidulans ATCC 38163 assessed as fungal growth inhibition by double dilution method; type: functional
[Candida] auris [23] = Antifungal activity against Candida auris AR Bank # 382 assessed as fungal growth inhibition by double dilution method; type: functional; conditions: Candidozyma auris; procedure, shortened: as §1
Pichia kudriavzevii [24] = assay: Antifungal activity against Pichia kudriavzevii AR Bank # 397 assessed as fungal growth inhibition by double dilution method; type: functional; procedure, shortened: as §1
Aspergillus fumigatus [25] = assay: Antifungal activity against Aspergillus fumigatus NRRL 5109 assessed as fungal growth inhibition by double dilution method; type: functional
[Candida] auris [26] = Antifungal activity against Candida auris AR Bank # 381 assessed as fungal growth inhibition by double dilution method; type: functional; conditions: Candidozyma auris; procedure, shortened: as §1
[Candida] auris [27] = Antifungal activity against Candida auris AR Bank # 388 assessed as fungal growth inhibition by double dilution method; type: functional; conditions: Candidozyma auris; procedure, shortened: as §1
Candida duobushaemulonii [28] = assay: Antifungal activity against Candida duobushaemulonii AR Bank # 394 assessed as fungal growth inhibition by double dilution method; type: functional; conditions: Candidozyma duobushaemuli; procedure, shortened: as §1
Pichia kudriavzevii [29] = assay: Antifungal activity against Pichia kudriavzevii ATCC 6258 assessed as fungal growth inhibition by double dilution method; type: functional; procedure, shortened: as §1
Aspergillus flavus = assay: Antifungal activity against Aspergillus flavus ATCC MYA-3631 assessed as fungal growth inhibition by double dilution method; type: functional
Aspergillus fumigatus [30] = assay: Antifungal activity against Aspergillus fumigatus NRRL 6113 assessed as fungal growth inhibition by double dilution method; type: functional
Candida albicans [31] = assay: Antifungal activity against itraconazole/fluconazole susceptible Candida albicans ATCC MYA-2310 assessed as fungal growth inhibition by double dilution method; type: functional; procedure, shortened: as §2
[Candida] auris [32] = Antifungal activity against Candida auris AR Bank # 389 assessed as fungal growth inhibition by double dilution method; type: functional; conditions: Candidozyma auris; procedure, shortened: as §1
Saccharomyces cerevisiae [33] = assay: Antifungal activity against Saccharomyces cerevisiae AR Bank # 399 assessed as fungal growth inhibition by double dilution method; type: functional; procedure, shortened: as §1
Aspergillus fumigatus [34] = assay: Antifungal activity against Aspergillus fumigatus NRRL 163 assessed as fungal growth inhibition by double dilution method; type: functional

COc1ccc(NNC(=O)c2ccccn2)cc1
MIC ([Candida] auris [1]): 3.9 µg/mL (≈ 16 µM) | MIC ([Candida] auris [2]): 0.49 µg/mL (≈ 2.01 µM) | MIC ([Candida] auris [3]): 1.95 µg/mL (≈ 8.02 µM) | Activity (Candida albicans [4]): Active | MIC ([Candida] haemuloni [5]): 0.49 µg/mL (≈ 2.01 µM) | MIC (Candida albicans [6]): 0.98 µg/mL (≈ 4.03 µM) | MIC (Candida albicans [7]): 0.98 µg/mL (≈ 4.03 µM) | MIC (Candida duobushaemulonii [8]): 0.98 µg/mL (≈ 4.03 µM) | MIC ([Candida] haemuloni [9]): 0.49 µg/mL (≈ 2.01 µM) | MIC (Nakaseomyces glabratus [10]): 3.9 µg/mL (≈ 16 µM) | MIC ([Candida] auris [11]): 0.12 µg/mL (≈ 0.493 µM) | MIC (Kodamaea ohmeri): 0.49 µg/mL (≈ 2.01 µM) | MIC ([Candida] auris [12]): 0.24 µg/mL (≈ 0.987 µM) | MIC (Aspergillus terreus): 31.3 µg/mL (≈ 129 µM) | MIC ([Candida] auris [13]): 0.12 µg/mL (≈ 0.493 µM) | MIC (Cryptococcus neoformans): 0.49 µg/mL (≈ 2.01 µM) | MIC ([Candida] auris [14]): 0.98 µg/mL (≈ 4.03 µM) | MIC (Clavispora lusitaniae): 0.98 µg/mL (≈ 4.03 µM) | MIC (Candida albicans [15]): 0.12 µg/mL (≈ 0.493 µM) | MIC (Saccharomyces cerevisiae [16]): 0.98 µg/mL (≈ 4.03 µM) | MIC (Candida albicans [17]): 0.98 µg/mL (≈ 4.03 µM) | MIC (Candida albicans [18]): 0.49 µg/mL (≈ 2.01 µM) | MIC (Candida albicans [19]): 1.95 µg/mL (≈ 8.02 µM) | MIC (Candida duobushaemulonii [20]): 0.98 µg/mL (≈ 4.03 µM) | MIC ([Candida] auris [21]): 3.9 µg/mL (≈ 16 µM) | MIC (Nakaseomyces glabratus [22]): 0.98 µg/mL (≈ 4.03 µM) | MIC (Aspergillus nidulans): 0.49 µg/mL (≈ 2.01 µM) | MIC ([Candida] auris [23]): 1.95 µg/mL (≈ 8.02 µM) | MIC (Pichia kudriavzevii [24]): 0.49 µg/mL (≈ 2.01 µM) | MIC (Aspergillus fumigatus [25]): > 31.3 µg/mL | MIC ([Candida] auris [26]): 1.95 µg/mL (≈ 8.02 µM) | MIC ([Candida] auris [27]): 0.49 µg/mL (≈ 2.01 µM) | MIC (Candida duobushaemulonii [28]): 0.98 µg/mL (≈ 4.03 µM) | MIC (Pichia kudriavzevii [29]): 0.49 µg/mL (≈ 2.01 µM) | MIC (Aspergillus flavus): > 31.3 µg/mL | MIC (Aspergillus fumigatus [30]): 31.3 µg/mL (≈ 129 µM) | MIC (Candida albicans [31]): 0.98 µg/mL (≈ 4.03 µM) | MIC ([Candida] auris [32]): 0.24 µg/mL (≈ 0.987 µM) | MIC (Saccharomyces cerevisiae [33]): 1.95 µg/mL (≈ 8.02 µM) | MIC (Aspergillus fumigatus [34]): > 31.3 µg/mL

O=C(NNc1cc(Cl)cc(Cl)c1)c1ccccn1
MIC ([Candida] auris [1]): 7.8 µg/mL (≈ 27.6 µM) | MIC ([Candida] auris [2]): 0.98 µg/mL (≈ 3.47 µM) | MIC ([Candida] auris [3]): 1.95 µg/mL (≈ 6.91 µM) | Activity (Candida albicans [4]): inactive | MIC ([Candida] haemuloni [5]): 0.24 µg/mL (≈ 0.851 µM) | MIC (Candida albicans [6]): 1.95 µg/mL (≈ 6.91 µM) | MIC (Candida albicans [7]): 1.95 µg/mL (≈ 6.91 µM) | MIC (Candida duobushaemulonii [8]): 0.98 µg/mL (≈ 3.47 µM) | MIC ([Candida] haemuloni [9]): 0.24 µg/mL (≈ 0.851 µM) | MIC (Nakaseomyces glabratus [10]): 1.95 µg/mL (≈ 6.91 µM) | MIC ([Candida] auris [11]): 3.9 µg/mL (≈ 13.8 µM) | MIC (Kodamaea ohmeri): 0.49 µg/mL (≈ 1.74 µM) | MIC ([Candida] auris [12]): 0.98 µg/mL (≈ 3.47 µM) | MIC (Aspergillus terreus): 1.95 µg/mL (≈ 6.91 µM) | MIC ([Candida] auris [13]): 1.95 µg/mL (≈ 6.91 µM) | MIC (Cryptococcus neoformans): 0.49 µg/mL (≈ 1.74 µM) | MIC ([Candida] auris [14]): 1.95 µg/mL (≈ 6.91 µM) | MIC (Clavispora lusitaniae): 3.9 µg/mL (≈ 13.8 µM) | MIC (Candida albicans [15]): 0.24 µg/mL (≈ 0.851 µM) | MIC (Saccharomyces cerevisiae [16]): 3.9 µg/mL (≈ 13.8 µM) | MIC (Candida albicans [17]): 3.9 µg/mL (≈ 13.8 µM) | MIC (Candida albicans [18]): 0.98 µg/mL (≈ 3.47 µM) | MIC (Candida albicans [19]): 1.95 µg/mL (≈ 6.91 µM) | MIC (Candida duobushaemulonii [20]): 0.98 µg/mL (≈ 3.47 µM) | MIC ([Candida] auris [21]): 7.8 µg/mL (≈ 27.6 µM) | MIC (Nakaseomyces glabratus [22]): 7.8 µg/mL (≈ 27.6 µM) | MIC (Aspergillus nidulans): 0.49 µg/mL (≈ 1.74 µM) | MIC ([Candida] auris [23]): 0.98 µg/mL (≈ 3.47 µM) | MIC (Pichia kudriavzevii [24]): 0.49 µg/mL (≈ 1.74 µM) | MIC (Aspergillus fumigatus [25]): > 31.3 µg/mL | MIC ([Candida] auris [26]): 3.9 µg/mL (≈ 13.8 µM) | MIC ([Candida] auris [27]): 3.9 µg/mL (≈ 13.8 µM) | MIC (Candida duobushaemulonii [28]): 0.49 µg/mL (≈ 1.74 µM) | MIC (Pichia kudriavzevii [29]): 0.98 µg/mL (≈ 3.47 µM) | MIC (Aspergillus flavus): > 31.3 µg/mL | MIC (Aspergillus fumigatus [30]): > 31.3 µg/mL | MIC (Candida albicans [31]): 1.95 µg/mL (≈ 6.91 µM) | MIC ([Candida] auris [32]): 1.95 µg/mL (≈ 6.91 µM) | MIC (Saccharomyces cerevisiae [33]): 3.9 µg/mL (≈ 13.8 µM) | MIC (Aspergillus fumigatus [34]): > 31.3 µg/mL
